Laboratory results published in ChEMBL document CHEMBL1142887, “N-Phenyl-N'-(2-chloroethyl)ureas (CEU) as potential antineoplastic agents. Part 2: role of omega-hydroxyl group in the covalent binding to beta-tubulin” (2007).

Columns and labels:
HT-29 = assay: Growth inhibition of HT29 cells after 48 hrs; type: functional; conditions: Homo sapiens, HT-29, 48 h
Summary of the method: (§1)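 NCI screening protocol. Cells in high-glucose DMEM with 5% bovine calf serum preincubated 24 h at 37 °C, 5% CO₂, then exposed 48 h to drug, final 10 to 0.3 µM (DMSO below 0.5%). TCA fixation, sulforhodamine B staining, absorbance at 585 nm against a plate fixed on treatment day to give growth inhibition and GI50. At least two experiments in triplicate.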

M21 = assay: Growth inhibition of M21 cells after 48 hrs; type: functional; conditions: Homo sapiens, M21, 48 h; summary of the method: as §1
MCF7 = assay: Growth inhibition of MCF7 cells after 48 hrs; type: functional; conditions: Homo sapiens, MCF7, 48 h; summary of the method: as §1
M21 (human) [1] = assay: Cell cycle arrest in M21 cells by accumulation at G2/M phase at 25 uM
M21 (human) [2] = assay: Induction of apoptosis in M21 cells at 3 uM
M21 (human) [3] = assay: Cell cycle arrest by accumulation at G0/G1 phase in M21 cells at 10 uM
HT-1080 = assay: Cell cycle arrest by accumulation at G2/M phase in HT1080 cells at 10 uM; type: functional, Homo sapiens
Summary of the method: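 HT 1080 cells incubated with drug (dissolved in DMSO, 0.5% final DMSO in medium; DMSO control). Cells harvested, fixed in ice-cold ethanol, and 5 × 10⁵ cells per sample stained with propidium iodide 50 µg/mL plus RNase A 40 U/mL for 30 min at room temperature. Flow cytometry gave % apoptotic cells and % G0/G1, S and G2/M populations.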

M21 (human) [4] = assay: Cell cycle arrest in M21 cells by accumulation at G0/G1 phase at 25 uM
M21 (human) [5] = assay: Cell cycle arrest by accumulation at S phase in M21 cells at 10 uM
M21 (human) [6] = assay: Cell cycle arrest by accumulation at G0/G1 phase in M21 cells at 3 uM
M21 (human) [7] = assay: Cell cycle arrest by accumulation at G2/M phase in M21 cells at 3 uM
M21 (human) [8] = assay: Cell cycle arrest in M21 cells by accumulation at S phase at 25 uM
M21 (human) [9] = assay: Cell cycle arrest by accumulation at S phase in M21 cells at 3 uM
M21 (human) [10] = assay: Induction of apoptosis in M21 cells at 10 uM
M21 (human) [11] = assay: Induction of apoptosis in M21 cells at 25 uM
MDA-MB-231 = assay: Alkylation of beta-tubulin in MDA-MB-231 cells at 5 uM by electrophoretic mobility shift assay after 48 hrs; type: cell-based; conditions: Homo sapiens
M21 (human) [12] = assay: Induction of apoptosis in M21 cells at 4 uM
M21 (human) [13] = assay: Cell cycle arrest in M21 cells by accumulation at S phase at 4 uM
M21 (human) [14] = assay: Cell cycle arrest in M21 cells by accumulation at G0/G1 phase at 4 uM
M21 (human) [15] = assay: Cell cycle arrest by accumulation at G2/M phase in M21 cells at 4 uM
M21 (human) [16] = assay: Cell cycle arrest in M21 cells by accumulation at G0/G1 phase at 1.2 uM
M21 (human) [17] = assay: Induction of apoptosis in M21 cells at 1.2 uM
M21 (human) [18] = assay: Cell cycle arrest in M21 cells by accumulation at S phase at 1.2 uM
M21 (human) [19] = assay: Cell cycle arrest in M21 cells by accumulation at G2/M phase at 1.2 uM

| Structure (SMILES) | GI50 (HT-29) [µM] | GI50 (MCF7) [µM] | GI50 (M21) [µM] | Activity (M21 (human) [3]) [%] | Activity (M21 (human) [5]) [%] | Activity (M21 (human) [10]) [%] | other results |
| --- | --- | --- | --- | --- | --- | --- | --- |
| CCCCCc1cccc(NC(=O)NCCCl)c1 | – | 1 | – | 7.85 | 13.28 | 8.59 | Activity (M21 (human) [1]): 68.48%; Activity (M21 (human) [2]): 6.16%; Activity (HT-1080): 68.06%; Activity (M21 (human) [4]): 8.75%; Activity (M21 (human) [6]): 15.06%; Activity (M21 (human) [7]): 60.78%; Activity (M21 (human) [8]): 15.23%; Activity (M21 (human) [9]): 17.75%; Activity (M21 (human) [11]): 7.84%; Activity (MDA-MB-231): 90% |
| O=C(NCCCl)Nc1cccc(CCCCCO)c1 | – | – | – | 5.9 | 12.11 | 10.71 | Activity (M21 (human) [12]): 9.83%; Activity (M21 (human) [13]): 12.12%; Activity (M21 (human) [14]): 7.57%; Activity (M21 (human) [15]): 70.24%; Activity (M21 (human) [16]): 54.35%; Activity (M21 (human) [17]): 7.58%; Activity (M21 (human) [18]): 16.65%; Activity (M21 (human) [19]): 21.82% |
| CCCCCCCc1cccc(NC(=O)NCCCl)c1 | 1 | 2 | 1 | – | – | – | – |
| COCCCCCc1cccc(NC(=O)NCCCl)c1 | – | 1 | – | 7.52 | 14.37 | 9.02 | Activity (M21 (human) [1]): 70.84%; Activity (M21 (human) [2]): 8.5%; Activity (HT-1080): 68.57%; Activity (M21 (human) [4]): 6.74%; Activity (M21 (human) [6]): 31.28%; Activity (M21 (human) [7]): 40.22%; Activity (M21 (human) [8]): 13.79%; Activity (M21 (human) [9]): 19.98%; Activity (M21 (human) [11]): 8.63%; Activity (MDA-MB-231): 81% |
| CCCCCCc1cccc(NC(=O)NCCCl)c1 | 1 | 1 | 1 | – | – | – | – |

Continued, in another order:

| GI50 (HT-29) [µM] | GI50 (MCF7) [µM] | Structure (SMILES) | GI50 (M21) [µM] | Activity (M21 (human) [3]) [%] | Activity (M21 (human) [5]) [%] | Activity (M21 (human) [10]) [%] | other results |
| --- | --- | --- | --- | --- | --- | --- | --- |
| > 10 | > 10 | COCc1cccc(NC(=O)NCCCl)c1 | > 10 | – | – | – | – |
| 4 | 14 | COCCc1cccc(NC(=O)NCCCl)c1 | 6 | – | – | – | – |
| 1 | 3 | COCCCCc1cccc(NC(=O)NCCCl)c1 | 2 | – | – | – | – |
| > 10 | > 10 | COc1cccc(NC(=O)NCCCl)c1 | > 10 | – | – | – | – |
| 4 | > 10 | COCCCc1cccc(NC(=O)NCCCl)c1 | 5 | – | – | – | – |
